Results on three compounds are retold here after ChEMBL document CHEMBL2203131, “An unusually cold active nitroreductase for prodrug activations” (Bioorg Med Chem, 2012).

Series [1] concerns Staphylococcus saprophyticus. The series is described as follows: Activity of Staphylococcus saprophyticus ATCC 15305 Ssap-NtrB assessed as residual activity measured for 10 mins at 15 degC by spectrophotometric analysis.
The subject of series [2] is Staphylococcus saprophyticus. The series is described as follows: Activity of Staphylococcus saprophyticus ATCC 15305 Ssap-NtrB assessed as residual activity measured for 10 mins at 3 degC by spectrophotometric analysis.
The nature of series [3]: Prodrug conversion in Tris-HCl buffer assessed as Staphylococcus saprophyticus ATCC 15305 Ssap-NtrB-mediated reduction after 30 mins by HPLC analysis. Conditions: 0.5 h. Format: ADME. Put shortly: (§1)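 CB1954 (1 mM final) or SN23862 (80 µM) was incubated in degassed 50 mM Tris-Cl pH 7.0, kept anaerobic by nitrogen bubbling, with 50 µg/ml Ssap-NtrB and 3.4 mM NADPH for at least 30 min at 18–20 °C. Reactions were stopped with ice-cold methanol, held at −80 °C, then centrifuged. Products were resolved by reverse-phase C18 HPLC with an acetonitrile–water gradient. Detection was at 260/420 nm, or 390/450 nm for SN23862.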

Series [4] is described as follows: Prodrug conversion in sodium phosphate buffer using NAD(P)H as cofactor assessed as Bacillus amyloliquefaciens CAMR 0454 ywrO-mediated reduction by steady state kinetics analysis. The class given is ADME.
The nature of series [5]: Ratio of apparent Kcat to apparent Km for Staphylococcus saprophyticus ATCC 15305 Ssap-NtrB-mediated reduction by steady state kinetics analysis. The class given is ADME. Put shortly:
(§2)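 Steady-state kinetics with purified His6-Ssap-NtrB used CB1954 at 0.05–4 mM or a series of SN23862 concentrations in 50 mM Tris-Cl pH 7.0 containing 4% DMSO. Parameters came from nonlinear Michaelis–Menten fitting. One unit is defined as 1 µmol substrate converted per min, and specific activity was expressed per mg active enzyme.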

A short description of series [6]: Prodrug conversion in Tris-HCl buffer assessed as Staphylococcus saprophyticus ATCC 15305 Ssap-NtrB-mediated reduction by steady state kinetics analysis. The class given is ADME. Conditions: for Km: read-out: Km(app). Put shortly: as §2
The nature of series [7]: Prodrug conversion in Tris-HCl buffer using NADPH as cofactor assessed as Escherichia coli NfsB-mediated reduction by steady state kinetics analysis. Format: ADME. Particulars: for Km: read-out: Km(app).
Series [8] can be described thus: Prodrug conversion in Tris-HCl buffer using NADH as cofactor assessed as Escherichia coli NfsB-mediated reduction by steady state kinetics analysis. Conditions: for Km: read-out: Km(app). The class given is ADME.
A short description of series [9]: Ratio of apparent Kcat/apparent Km for Escherichia coli NfsB to apparent Kcat/apparent Km for Staphylococcus saprophyticus ATCC 15305 Ssap-NtrB. Format: ADME.
Series [10] can be described thus: Ratio of apparent Kcat to apparent Km for Escherichia coli NfsB-mediated prodrug conversion using NADPH as cofactor by steady state kinetics analysis. Format: ADME.
The nature of series [11]: Ratio of apparent Kcat to apparent Km for Escherichia coli NfsB-mediated prodrug conversion using NADH as cofactor by steady state kinetics analysis. Format: ADME.
Series [12] in a line: Ratio of apparent Kcat to apparent Km for Escherichia coli NfsA-mediated prodrug conversion using NADPH as cofactor by steady state kinetic analysis. Format: ADME.
The nature of series [13]: Ratio of apparent Kcat to apparent Km for Escherichia coli AzoR-mediated prodrug conversion using NADH as cofactor by steady state kinetic analysis. The class given is ADME.
Series [14] in a line: Ratio of apparent Kcat to apparent Km for Escherichia coli AzoR-mediated prodrug conversion using NADPH as cofactor by steady state kinetic analysis. Format: ADME.
Series [15] can be described thus: Prodrug conversion in buffer using NADPH as cofactor assessed as Escherichia coli NfsA-mediated reduction by steady state kinetics analysis. Format: ADME.
Series [16] in a line: Prodrug conversion in buffer using NADPH as cofactor assessed as Escherichia coli AzoR-mediated reduction by steady state kinetics analysis. The class given is ADME.
Series [17] in a line: Prodrug conversion in sodium phosphate buffer using NADPH as cofactor assessed as Bacillus amyloliquefaciens CAMR 0454 ywrO-mediated reduction by steady state kinetics analysis. The class given is ADME.
A short description of series [18]: Prodrug conversion in buffer using NADH as cofactor assessed as Escherichia coli AzoR-mediated reduction by steady state kinetics analysis. The class given is ADME.
Series [19] in a line: Prodrug conversion in Tris-HCl buffer assessed as Staphylococcus saprophyticus ATCC 15305 Ssap-NtrB-mediated [5-(aziridin-1-yl)-2-hydroxyamino-4-nitrobenzamide] formation after 30 mins by HPLC analysis. Format: ADME. Particulars: 0.5 h. Put shortly: as §1
Series [20] can be described thus: Prodrug conversion in Tris-HCl buffer assessed as Staphylococcus saprophyticus ATCC 15305 Ssap-NtrB-mediated [5-(aziridin-1-yl)-4-hydroxyamino-2-nitrobenzamide] formation after 30 mins by HPLC analysis. Format: ADME. Particulars: 0.5 h. Put shortly: as §1
Series [21] can be described thus: Ratio of apparent Km for Escherichia coli NfsB-mediated prodrug conversion to apparent Km for Staphylococcus saprophyticus ATCC 15305 Ssap-NtrB-mediated prodrug conversion. The class given is ADME.
Series [22] is described as follows: Ratio of apparent Kcat to apparent Km for Bacillus amyloliquefaciens CAMR 0454 ywrO-mediated prodrug conversion using NADPH as cofactor by steady state kinetic analysis. Format: ADME.

Regarding `NC(=O)c1cc(N(CCCl)CCCl)c([N+](=O)[O-])cc1[N+](=O)[O-]`, the Activity in series [1] and in series [2] was 60% throughout. In addition, the values for the Drug metabolism entry in [3] and in series [4] were “Active” and “Not Active”, respectively. Besides, in [5], the Kcat/Km amounted to 9350 M⁻¹ s⁻¹. The “Kcat(app)” value in series [6] worked out at 0.77 s⁻¹. Besides, in series [6], the Km (as a rule, the concentration of substrate that gives half-maximal velocity) turned out to be 82.4 µM.

Turning to `NC(=O)N/N=C/c1ccc([N+](=O)[O-])o1` [NITROFURAZONE], the “Kcat(app)” value is 10.5 s⁻¹ in [7], 10.7 s⁻¹ in [8] and 2.2 s⁻¹ in series [6]. Moreover, the Km in series [7] is 170 µM; in [8], 160 µM; in series [6] it was 49.8 µM. Further, the Ratio in [9] turned out to be 1.4. For the same compound, the Kcat/Km in [10] stood at 61764 M⁻¹ s⁻¹; in [5] it was 44180 M⁻¹ s⁻¹; in series [11], 66875 M⁻¹ s⁻¹.

Take `NC(=O)c1cc(N2CC2)c([N+](=O)[O-])cc1[N+](=O)[O-]` [TRETAZICAR]: the Activity in series [1] and in series [2] was 55% throughout. Besides, the “Kcat(app)” value was 26 s⁻¹ in [7]; 62 s⁻¹ in [8]; 16 s⁻¹ in [15]; 0.15 s⁻¹ in series [16]; 8.2 s⁻¹ in series [17]; 0.15 s⁻¹ in [18]. The “Kcat(app)” value in series [6] is 2.26 s⁻¹. For the same compound, the Michaelis constant (Km) in series [7] was found to be 3600 µM; in series [8], 11000 µM; in [15] (read-out: Km(app)) it was 220 µM; in [16] (read-out: Km(app)), 1400 µM; in series [17] (read-out: Km(app)), 618 µM; in series [18] (read-out: Km(app)), 6600 µM. Also, in series [6], the Km is 1070 µM. Moreover, the Kcat/Km in series [12] came out at 73000 M⁻¹ s⁻¹; in [13], 23 M⁻¹ s⁻¹; in series [14], 110 M⁻¹ s⁻¹; in series [10], 7300 M⁻¹ s⁻¹; in [5] it was 2120 M⁻¹ s⁻¹; in series [11] it was 5600 M⁻¹ s⁻¹. Further, the Kcat/Km in series [22] was 13268 M⁻¹ s⁻¹. Moreover, the Drug metabolism entry in [19] and in [20] was “Active” each time. For the same compound, in series [21], the Ratio was 20.
